Measurements as given in ChEMBL document CHEMBL1153793, “New pyridone, thioxopyridine, pyrazolopyridine and pyridine derivatives that modulate inflammatory mediators in stimulated RAW 264.7 murine macrophage” (Eur J Med Chem, 2009).
Active and inactive are the calls of the source. No cut-off for these calls is given here.

Key:
RAW264.7 [1] = assay: Effect on mouse RAW264.7 cell function assessed as FITC-LPS binding to macrophage after 15 mins by fluorimetry; type: functional, cell-based
How it was run: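 5×10^5 RAW 264.7 cells pre-incubated 15 min at 37 °C with compound in RPMI-1640 plus 10% FBS as the CD14/LBP source. FITC-LPS (200 ng/ml) then added for 1 h. After PBS wash, fluorescence read at ex 485/em 530 nm and median fluorescence intensity reported.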

RAW264.7 [2] = assay: Induction of phagocytosis in mouse RAW264.7 cells assessed as phagocytic activity against FITC-zymosan after 1 hr by fluorimetry; type: functional, cell-based
How it was run: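 Cells at 1×10^5/well in phenol red-free RPMI-1640 rested 24 h, then given compound for 1 h. FITC-zymosan added for a further 1 h; cells washed three times and lysed with Triton X-100. Fluorescence read at 485/530 nm and expressed relative to untreated cells (100%).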

RAW264.7 [3] = assay: Effect on inflammatory mediators in LPS-stimulated mouse RAW264.7 cells assessed as nitrite accumulation at 20 uM after 24 hrs by Griess assay; type: functional
How it was run: (§1)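 Cells in phenol red-free RPMI-1640 with 10% FBS treated 24 h with 20 µM compound, with or without LPS (1 µg/ml). Supernatant mixed 1:1 with Griess reagent for 10 min, A550 read against a sodium nitrite standard curve, then normalised to BCA protein.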

RAW264.7 [4] = assay: Effect on inflammatory mediators in mouse RAW264.7 cells assessed as nitrite accumulation at 20 uM after 24 hrs by Griess assay; type: functional; how it was run: as §1
RAW264.7 [5] = assay: Effect on inflammatory mediators in LPS-stimulated mouse RAW264.7 cells assessed as TNF-alpha accumulation at 20 uM after 24 hrs by ELISA; type: functional
How it was run: (§2)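 RAW 264.7 given 20 µM compound for 24 h, alone or together with LPS at 1 µg/ml. TNF-α and PGE2 in harvested supernatants quantified with commercial ELISA kits per manufacturer; four repeats, means reported.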

RAW264.7 [6] = assay: Effect on inflammatory mediators in mouse RAW264.7 cells assessed as TNF-alpha accumulation at 20 uM after 24 hrs by ELISA; type: functional; how it was run: as §2
RAW264.7 [7] = assay: Effect on inflammatory mediators in LPS-stimulated mouse RAW264.7 cells assessed as PGE2 accumulation at 20 uM after 24 hrs by ELISA; type: functional; how it was run: as §2
RAW264.7 [8] = assay: Effect on inflammatory mediators in mouse RAW264.7 cells assessed as PGE2 accumulation at 20 uM after 24 hrs by ELISA; type: functional; how it was run: as §2
RAW264.7 [9] = assay: Effect on inflammatory mediators in LPS-stimulated mouse RAW264.7 cells assessed as COX-2 accumulation at 20 uM after 24 hrs by dot immunoblotting; type: functional
How it was run: (§3)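 Cells treated 24 h with 20 µM compound, with or without LPS (1 µg/ml). 20 µg soluble lysate protein dot-blotted onto nitrocellulose and probed with rabbit anti-mouse COX-2 or 5-LO, HRP anti-rabbit secondary and OPD colour. Intensity normalised to β-actin dots; four repeats.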

RAW264.7 [10] = assay: Effect on inflammatory mediators in mouse RAW264.7 cells assessed as COX-2 accumulation at 20 uM after 24 hrs by dot immunoblotting; type: functional; how it was run: as §3
RAW264.7 [11] = assay: Effect on inflammatory mediators in LPS-stimulated mouse RAW264.7 cells assessed as 5-LO accumulation at 20 uM after 24 hrs by dot immunoblotting; type: functional; how it was run: as §3
RAW264.7 [12] = assay: Effect on inflammatory mediators in mouse RAW264.7 cells assessed as 5-LO accumulation at 20 uM after 24 hrs by dot immunoblotting; type: functional; how it was run: as §3
[13] = Hydroxyl radical scavenging activity assessed as trolox equivalents at 1 uM by ORAC assay; type: functional
How it was run: (§4)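 β-Phycoerythrin fluorescence decay followed kinetically for 2 h at 37 °C with 1 µM compound, against peroxyl and hydroxyl radicals. One ORAC unit = net protection given by 1.0 µM Trolox.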

[14] = Peroxyl radical scavenging activity assessed as trolox equivalents at 1 uM by ORAC assay; how it was run: as §4
[15] = Antioxidant activity assessed as superoxide radical scavenging activity; type: functional
How it was run: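 Non-cellular assay; superoxide generated by oxidation of 50 µM hypoxanthine with 12 mU xanthine oxidase. Scavenging followed as the rate of nitroblue tetrazolium reduction to formazan. SC50 taken from dose-dependent curves of serial dilutions; superoxide dismutase as standard inhibitor.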

RAW264.7 [16] = assay: Cytotoxicity against mouse RAW264.7 cells assessed as cell viability after 24 hrs by MTT assay; type: cell-based; settings: RAW264.7, 24 h, in the assay text read “MTT assay” for “ultra gel clot assay”
How it was run: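 RAW 264.7 macrophages (5×10^4 cells/well) exposed 24 h at 37 °C to a range of compound concentrations, then read by MTT reduction to formazan, solubilised in acidic isopropanol. Viability expressed as mean % of untreated cells (n = 4); 1000 U/ml M-CSF as positive control. IC50 derived.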

Row | SMILES | Activity (RAW264.7 [1]) | Activity (RAW264.7 [2]) | Activity (RAW264.7 [3]) [nmol] | Activity (RAW264.7 [4]) [nmol] | Activity (RAW264.7 [5]) [pg] | Activity (RAW264.7 [6]) [pg] | Activity (RAW264.7 [7]) [pg] | Activity (RAW264.7 [8]) [pg] | Activity (RAW264.7 [9]) [%] | Activity (RAW264.7 [10]) [%] | Activity (RAW264.7 [11]) [%] | Activity (RAW264.7 [12]) [%] | Activity [13] | Activity [14] | SC50 [15] [µg/mL] | IC50 (RAW264.7 [16]) [µM]
1 | COc1ccc(-c2cc(-c3ccc4c(c3)CCCC4)nc(OCC(=O)NCc3ccccc3)c2C#N)cc1OC | inactive | inactive | 155.25 | 26.65 | 854.16 | 116.8 | 2018.96 | 53.1 | 73.3 | 23.7 | 77.4 | 18.9 | 2.31 | 3.56 | 19.9 | 
2 | COc1ccc(-c2cc(-c3ccc4c(c3)CCCC4)nc3[nH]nc(N)c23)cc1OC |  |  | 145.67 | 10.53 | 4185.85 | 94.88 | 3415.23 | 28.6 | 63.7 | 15.7 | 81.8 | 24 | 5.85 | 1.92 | > 100 | > 50
3 | CC(C)c1ccc(-c2cc(-c3ccc4c(c3)CCCC4)[nH]c(=S)c2C#N)cc1 | Active | Active | 25.58 | 12.66 | 1458.16 | 101.5 | 1843.42 | 41.84 | 36.7 | 18.2 | 31.6 | 14.2 | 5.41 | 4.32 | 10.2 | > 100
4 | CC(C)c1ccc(-c2cc(-c3ccc4c(c3)CCCC4)[nH]c(=O)c2C#N)cc1 | Active | Active | 32.55 | 8.51 | 1255.6 | 91.67 | 2105.3 | 40.13 | 42.7 | 21.4 | 25.1 | 20.3 | 0.92 | 0.75 | 85.4 | > 100
5 | N#Cc1c(-c2c[nH]c3ccccc23)cc(-c2ccc3c(c2)CCCC3)[nH]c1=S |  |  | 480.05 | 15.5 | 4925.35 | 75.4 | 3005.3 | 49.82 | 59.8 | 28.1 | 69.4 | 23.8 | 4.2 | 6.13 | 4.22 | > 100
6 | CC(C)c1ccc(-c2cc(-c3ccc4c(c3)CCCC4)nc3[nH]nc(N)c23)cc1 | Active | Active | 62.42 | 5.62 | 1925.78 | 105.6 | 2974.23 | 32.21 |  |  |  |  | 2.28 | 2.45 | 21.9 | > 50
7 | COc1ccc(-c2cc(-c3ccc4c(c3)CCCC4)nc(OCC(=O)NN)c2C#N)cc1OC |  |  | 78.54 | 1.34 | 4924.22 | 124.68 | 3111.94 | 25.6 | 71.3 | 10.2 | 83.2 | 13.8 | 5.84 | 5.12 | 8.67 | 3.1
8 | COc1ccc(-c2cc(-c3ccc4c(c3)CCCC4)[nH]c(=O)c2C#N)cc1OC |  |  | 355.78 | 14.8 | 3860.25 | 69.56 | 3120.45 | 30.35 | 76.3 | 14.6 | 92.1 | 15.8 | 0.54 | 0.41 | > 100 | > 100
9 | CC(C)c1ccc(-c2cc(-c3ccc4c(c3)CCCC4)nc(NCc3ccccc3)c2C#N)cc1 | inactive |  | 922.5 | 614.63 | 6325.08 | 1890.16 | 3222.55 | 48.3 | 97.3 | 53.2 | 88.7 | 29.8 | 1.01 | 1.34 | 77.6 | > 50
10 | N#Cc1c(-c2c[nH]c3ccccc23)cc(-c2ccc3c(c2)CCCC3)[nH]c1=O |  | Active | 505.75 | 16.25 | 5100.15 | 88.44 | 3210.3 | 32.63 | 82.4 | 16.3 | 82.3 | 23.5 | 0.21 | 0.35 | 78.5 | > 100
